ROMK primary: modulators of human ROMK potassium channel | P48048 | Tet-inducible ROMK, thallium flux fluorescence; actives lie on both sides | B-score at 10 µM | 130,000 tested, 2% active | AID 1918;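 active means signal ratio slope over the read window, or its plate-corrected B-score, at least 3 SD from the plate mean, either direction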;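 further: B-score of the F/F0 ratio slope over 7 to 12 s after thallium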
Target sequence (P48048 whole entry, looked up): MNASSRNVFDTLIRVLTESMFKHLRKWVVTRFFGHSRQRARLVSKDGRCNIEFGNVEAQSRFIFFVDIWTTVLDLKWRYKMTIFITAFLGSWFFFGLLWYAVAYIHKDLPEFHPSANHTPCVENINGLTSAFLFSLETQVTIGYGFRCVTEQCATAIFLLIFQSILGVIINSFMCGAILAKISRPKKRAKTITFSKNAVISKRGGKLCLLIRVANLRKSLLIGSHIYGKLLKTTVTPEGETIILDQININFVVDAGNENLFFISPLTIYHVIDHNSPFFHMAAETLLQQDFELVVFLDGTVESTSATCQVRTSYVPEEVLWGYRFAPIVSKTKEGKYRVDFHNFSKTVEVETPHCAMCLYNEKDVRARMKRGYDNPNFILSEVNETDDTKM
Diaph inh CS: counter-screen for diaphorase-based assays: diaphorase inhibitors and chemical oxidizers | diaphorase resazurin-to-resorufin fluorescence, NADH, 16 min; bacterial (C. kluyveri) enzyme, not human | inhibition, % at 20 µM | 190,000 tested, 0.69% active | AID 1217;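 active means primary screen inhibition at 20 µM above a set limit, cut at about 50% in these data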
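Assay system: diaphorase enzyme from Clostridium kluyveri. Quantity: enzyme working solution with 0.14 U/mL diaphorase. Schedule: reaction incubation of 16 min at room temperature. Technique: resorufin fluorescence, excitation 544 nm, emission 590 nm. Controls: No-NADH positive control and DMSO neutral control.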
KCC2 mod: KCC2 (human) Cl- transport modulation; Q9H2X9; KCC2 cells, thallium flux FluoZin-2 fluorescence; B-score of Tl+ flux slope (higher = more flux/activation; lower = inhibition) at 10 µM; 190,000 tested, 2.2% active;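 active means thallium flux slope and its plate-corrected score both differing from the plate sample mean at a set confidence after two filtering rounds, in either direction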;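 further: slope of fluorescence scaled to starting intensity during 10 to 20 s after thallium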
L major viab: reduces viability of Leishmania major promastigotes | inhibition, % at 10 µM | AID 1063 | 200,000 tested, 9% active | resazurin fluorescence viability; in the data active means inhibition above about 50%;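 further: promastigotes grown with compound for 44 hours at 28 °C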
WT yeast gro inh: growth inhibition of WT yeast, mitochondrial fusion screen. 190,000 tested, 2.1% active. mitochondrial fusion phenotypic screen, WT strain. inhibition, % at 10 µM; in the data active means inhibition above about 58%; tested in S. cerevisiae
Diaph act CS: activates diaphorase or chemically reduces, flagging diaphorase assay artifacts. Diaphorase/resazurin coupled assay, resorufin fluorescence, 16 min; stronger effect = higher value; 1 = vehicle wells, 0 = NADH-free wells. activation factor at 20 µM. 190,000 tested, 0.005% active;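 active means diaphorase activity raised at least twofold by the compound at 20 µM; inactive means activation factor below 2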
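Test system: Clostridium kluyveri diaphorase, purified enzyme. Buffer or medium: 50 mM HEPES pH 7.4 buffer plus MgCl2 and Tween 20. Also added: 0.114 mM NADH and 0.1 mM resazurin, final amounts. Dosing: compound 20 µM once, DMSO 1%. Schedule: 16 min enzyme reaction, ambient temperature. Detection: fluorescence of resorufin, 544 nm excitation, 590 nm emission.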
Each line names hits and unclear results; the compound was inactive in the other large screens. Only some compounds are listed: those with a hit (about 12% of all), similar ones and a draw of the others.

O=c1c2cc(Cl)ccc2nc(-c2ccc([N+](=O)[O-])cc2)n1O	ROMK primary 3.5, KCC2 mod 49
Cc1ccccc1CSc1nnc(NC(=O)C2COc3ccccc3O2)s1 (centres undefined)	none (no result: KCC2 mod)
Cc1ccc(/S(C)=N/S(=O)(=O)c2ccc(C)cc2)cc1 (centres undefined)	none (no result: ROMK primary)
COCCN(C(=O)CSc1ncc(C(F)(F)F)cc1Cl)c1c(N)n(Cc2ccccc2)c(=O)[nH]c1=O	none
OCC1(CCOc2ccccc2)CCN(Cc2ccc3cccc(F)c3n2)CC1	L major viab 81.9
CCN(CC)P(=O)(Nc1cccc(C(F)(F)F)c1)c1ccc(N(C)C)cc1NC(=O)c1ccco1 (centres undefined)	L major viab 91
CN1C2CCC1/C(=C\c1ccc(F)cc1)C(=O)/C2=C/c1ccc(F)cc1	L major viab 75
CC1=NN(c2ccccc2)C(=O)C1=C(C)C	none
COCCNCCCOc1ccc(Cl)cc1Br	L major viab 65
CCOC(=O)N1CCC(NC(=O)c2cc(C)c3c(C)nn(-c4ccccc4)c3n2)CC1	none (no result: ROMK primary)
CCCCSc1nc(C)cc(C)c1S(=O)(=O)c1ccccc1C	L major viab 84.3 (no result: ROMK primary, KCC2 mod)
CN(C(=O)COC(=O)c1ccc(=O)n(Cc2ccccc2)n1)c1ccccc1	none
Cc1cc(Cl)c(S(=O)(=O)N2CCN(c3ccccn3)CC2)cc1OCC(N)=O	none
CC1C(=O)C(C)C(c2ccc3c(c2)OCO3)NC1c1ccc2c(c1)OCO2 (centres undefined)	none (no result: ROMK primary)
COc1ccc(-c2[nH]ncc2-c2nc(C)cs2)c(O)c1	none
COc1ccccc1NC(=O)c1ccc(S(=O)(=O)N2CCOCC2)cc1	none (no result: KCC2 mod)
O=C(CSc1ccc(-c2cccc([N+](=O)[O-])c2)nn1)N1CCCCC1	none
CN1CC(=O)N(CC(=O)Nc2ccc3c(c2)CCC3)C1=O	none
CC(=O)c1ccc(NC(=O)c2ccc(S(=O)(=O)N3CCCC3)cc2)cc1	L major viab 98 (no result: ROMK primary)
COc1cccc(C(=O)Nc2nc3ccccc3[nH]2)c1	none (no result: ROMK primary)
S=c1[nH]nc(-c2ccco2)n1-c1ccc(Cl)cc1	none
CN(C)c1ccc(/C=C2/C(=O)N(c3ccc([N+](=O)[O-])cc3)N=C2N2CCOCC2)cc1	none (no result: ROMK primary, KCC2 mod)
COc1ccc(-n2c(C)c([N+](=O)[O-])c3ccc(O)c(CN4CCCCC4)c32)cc1	none
CCOc1cc(C(=O)N/N=C/C(Br)=C/c2ccccc2)cc(OCC)c1OCC	L major viab 58 (no result: ROMK primary)
CC(=O)NS(=O)(=O)c1ccc(NC(=O)CC(C)c2ccccc2)cc1 (centres undefined)	none
N/C(=N\OC(=O)c1csnn1)c1ccc(C(F)(F)F)cc1	none (no result: Diaph inh CS, L major viab, WT yeast gro inh, Diaph act CS)
COC(=O)N/N=C/c1cn(Cc2ccc(Cl)cc2Cl)c2ccccc12	none (no result: ROMK primary)
CC(=O)c1c(N)[nH]c(-c2ccccc2)nc1=S	ROMK primary 4.4, Diaph inh CS 50 (no result: KCC2 mod)
CCc1ccc(NC(=S)N(Cc2cccnc2)Cc2ccco2)cc1	L major viab 100
Cc1cccn2cc(-c3ccccc3)nc12	none (no result: ROMK primary, KCC2 mod)
Cc1onc(-c2ccccc2Cl)c1C(=O)Nc1cccc(-c2nc3ncccn3c2C)c1	none (no result: ROMK primary)
Nc1cc(=O)[nH]c(SCc2ccc(Cl)cc2)n1	L major viab 69 (no result: KCC2 mod)
O=C(CCc1nc2ccccc2n1-c1ccccc1)NCCO	L major viab 56 (no result: ROMK primary)
COc1cc(C(C[N+](=O)[O-])c2c(-c3ccccc3)cc3ccccn23)cc(OC)c1OC (centres undefined)	L major viab 92.6
CC1CCCC(NC(=O)Nc2cccs2)C1C (centres undefined)	none
Cc1ccc(NC(=O)c2cccc(S(=O)(=O)N(C)c3ccccc3)c2)cc1S(=O)(=O)N1CCOCC1	L major viab 98 (no result: ROMK primary)
CCc1nnc(NS(=O)(=O)c2ccc(NC(=S)NC(=O)c3ccc(OC)cc3)cc2)s1	L major viab 55
c1ccc(CCNc2nc(-c3cccnc3)cs2)cc1	none (no result: ROMK primary, KCC2 mod)
CCOC(=O)C1(CCCc2ccccc2)CCN(Cc2cn(CC)nc2C)CC1	L major viab 84.3 (no result: KCC2 mod)
O=C1c2ccccc2C2=Nc3ccccc3SC(c3ccc(Cl)cc3)C12 (centres undefined)	L major viab 99, WT yeast gro inh 83
CCOc1ccccc1/C=N/NC(=O)CSc1n[nH]c(=O)[nH]c1=O	none
CCN1CCCC1CN(Cc1cc2ccc(C)cc2[nH]c1=O)C(=S)Nc1ccc(F)cc1 (centres undefined)	none (no result: Diaph inh CS, Diaph act CS)
COc1ccc(CC(=O)Nc2cccc(-c3nnc(-c4ccco4)o3)c2)cc1	L major viab 61
CNC(=O)C(=O)NCC1OCCCN1S(=O)(=O)c1cccs1 (centres undefined)	none
CC(=O)c1cccc(CN2CCCC(CCC(=O)NCc3ccc(C)o3)C2)c1 (centres undefined)	none (no result: KCC2 mod)
CC1(C)C2CCC1(CS(=O)(=O)Nc1ccc(S(=O)(=O)N3CCCC3)cc1)C(=O)C2 (centres undefined)	L major viab 50
CCOC(=O)c1cnc2c(-c3cccc(Br)c3)cnn2c1C	none
O=C(CCCn1cnc([N+](=O)[O-])n1)Nc1ccc(Cl)cc1Cl	none
CC(C)(CO)Nc1nc(Nc2ccccc2)nc(Nc2ccccc2)n1	L major viab 74.5 (no result: ROMK primary)
CCOP(=O)(c1ccccc1)C1(O)CCCCC1 (centres undefined)	none (no result: KCC2 mod)
CCCN1CNC(=S)N(CC2CCCO2)C1 (centres undefined)	none
Cc1nn(CCO)c2nc(-c3cccs3)cc(C(F)(F)F)c12	none (no result: KCC2 mod)
CS(=O)(=O)NCc1ccc(C(=O)O)cc1	none
CC(C)(C)c1ccc(CSc2nnc(-c3ccccn3)n2Cc2ccco2)cc1	WT yeast gro inh 64
O=C(CN1C(=O)COc2ccccc21)N(Cc1cccnc1)Cc1ccccc1F	L major viab 96 (no result: ROMK primary)
CC1(C)CC(=O)C2=C(C1)NC(Nc1nc3ccccc3o1)=NC21CCCCC1	L major viab 59 (no result: KCC2 mod)
O=C(Nc1cc(S(=O)(=O)N2CCCCC2)ccc1O)c1ccccc1NS(=O)(=O)c1ccc(F)c(F)c1	none (no result: ROMK primary)
COc1ccc(CC2(CO)CCN(Cc3cnn(-c4ccccc4OC)c3)CC2)cc1	none
CCc1sc(C(=O)NCCc2ccc(S(N)(=O)=O)cc2)cc1Br	none
CCCn1c(=O)c2ccccc2n2c(SCC(=O)N3CCc4ccccc4C3)nnc12	KCC2 mod -4.1 (no result: ROMK primary)
Cc1cc(C)cc(C(=O)OCC(=O)Nc2cccc(S(=O)(=O)NC3=NCCCCC3)c2)c1	L major viab 52.1
CCNS(=O)(=O)c1cc(OC)c(Cl)cc1OC	none
N/C(=N\OC(=O)c1ccc(Cl)cc1)c1nonc1N	none (no result: ROMK primary, KCC2 mod)
Cc1sc2nc(CSc3ccccc3)nc(N3CCC(C(N)=O)CC3)c2c1C	L major viab 70.0
O=C(NCCO)C(=O)NCC1OCCCN1S(=O)(=O)c1cccs1 (centres undefined)	L major viab 56
CN1/C(=C\C(=O)Nc2ccc(Cl)cc2)C(C)(C)c2ccccc21	WT yeast gro inh 79 (no result: ROMK primary)
O=C(Nc1ccc(F)cc1)NC1(C(=O)NCc2cccs2)CCCCC1	L major viab 87 (no result: ROMK primary)
CC(/C=C1\SC(=S)N(NC(=O)c2cccc(O)c2)C1=O)=C\c1ccccc1	WT yeast gro inh 86
